Active and inactive are the calls of the source. No cut-off for these calls is given here.
Key:
MCF7 [1] = assay: Induction of cell cycle arrest in human MCF7 cells assessed as accumulation of cells at G1 phase at 5 to 10 uM incubated for 36 hrs by PI staining based flow cytometry; assay type: functional; details: dose 5-10 µM
Summary of the method: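 Following 36 h treatment (0, 5, 10 μM), trypsinized cells fixed overnight in 70% ethanol, treated with RNase (0.2 mg/mL) and PI (0.1 mg/mL) for 20 min, then analysed by flow cytometry for cell-cycle distribution; n = 3 versus control.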

SK-BR-3 [2] = assay: Induction of apoptosis in human SK-BR-3 cells assessed as increase in cleaved pro-caspase-8 level at 10 to 20 uM incubated for 48 hrs by Western blot analysis; assay type: functional, cell-based; details: dose 10-20 µM
Summary of the method: (§1)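 Cells exposed 48 h (DMSO vehicle control); trypsinized, lysed in RIPA with phosphatase/protease inhibitors; 20 μg protein on SDS-PAGE, blotted, blocked 5% milk 1 h; primary antibodies 1:1000 overnight at 4 °C, GAPDH 1:10000 as loading control; HRP secondary 1:1000–1:5000; ECL detection.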

MCF7 [3] = assay: Induction of apoptosis in human MCF7 cells assessed as late apoptotic cells at 20 uM incubated for 36 hrs by Annexin V/PI staining based flow cytometry (reference value: 6.02 %); assay type: functional
SK-BR-3 [4] = assay: Induction of apoptosis in human SK-BR-3 cells assessed as increase in cleaved pro-caspase-9 level at 10 to 20 uM incubated for 48 hrs by Western blot analysis; assay type: functional, cell-based; details: dose 10-20 µM; summary of the method: as §1
MCF7 [5] = assay: Induction of apoptosis in human MCF7 cells assessed as increase in cleaved PARP level at 10 to 20 uM incubated for 48 hrs by Western blot analysis; assay type: functional, cell-based; details: dose 10-20 µM; summary of the method: as §1
Heat shock protein HSP90 [6] = target: T1, Heat shock protein HSP90 (Homo sapiens, UniProt P07900+P08238); assay: Inhibition of HSP90 in human SK-BR-3 cells assessed as decrease in AKT level at 5 to 20 uM incubated for 48 hrs by Western blot analysis; assay type: cell-based; details: dose 5-20 µM
Summary of the method: (§2)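 MCF-7 or SKBr3 cells were exposed for 48 h, then trypsinised, PBS-washed and lysed in RIPA buffer with phosphatase and protease inhibitors. Cleared lysate (14 000 rpm, 4 °C, 15 min) was BCA-quantified, and 20 µg protein was run on SDS-PAGE and blotted. Blots were blocked in 5% milk, incubated with primary antibodies (1:1000) overnight at 4 °C, then HRP secondary, and developed by ECL. GAPDH (1:10000) was the loading control.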

MCF7 [7] = assay: Induction of apoptosis in human MCF7 cells assessed as early apoptotic cells at 5 uM incubated for 36 hrs by Annexin V/PI staining based flow cytometry (reference value: 1.13 %); assay type: functional
Heat shock protein HSP90 [8] = target: T1, Heat shock protein HSP90; assay: Inhibition of HSP90 in human MCF7 cells assessed as decrease in phosphorylated AKT level at 5 to 20 uM incubated for 48 hrs by Western blot analysis; assay type: cell-based; details: dose 5-20 µM; summary of the method: as §2
MCF7 [9] = assay: Effect on AKT level in human MCF7 cells at 5 to 20 uM incubated for 48 hrs by Western blot analysis; assay type: functional, cell-based; details: dose 5-20 µM; summary of the method: as §1
SK-BR-3 [10] = assay: Induction of apoptosis in human SK-BR-3 cells assessed as late apoptotic cells at 5 uM incubated for 36 hrs by Annexin V/PI staining based flow cytometry (reference value: 4.95 %); assay type: functional
MCF7 [11] = assay: Induction of apoptosis in human MCF7 cells assessed as viable cells at 5 uM incubated for 36 hrs by Annexin V/PI staining based flow cytometry (reference value: 90.5 %); assay type: functional; details: read-out: Activity
Heat shock protein HSP90 [12] = target: T1, Heat shock protein HSP90; assay: Inhibition of HSP90 in human MCF7 cells assessed as decrease in CDK4 level at 5 to 20 uM incubated for 48 hrs by Western blot analysis; assay type: cell-based; details: dose 5-20 µM; summary of the method: as §2
MCF7 [13] = assay: Induction of apoptosis in human MCF7 cells assessed as necrotic cells at 5 uM incubated for 36 hrs by Annexin V/PI staining based flow cytometry (reference value: 2.30 %); assay type: functional
SK-BR-3 [14] = assay: Induction of apoptosis in human SK-BR-3 cells assessed as late apoptotic cells at 20 uM incubated for 36 hrs by Annexin V/PI staining based flow cytometry (reference value: 4.95 %); assay type: functional
[15] = Thermal stability of compound in boiling toluene at 120 degreeC assessed as time taken for compound decomposition at 1 mg/ml by HPLC analysis; assay type: physicochemical; details: read-out: T50
SK-BR-3 [16] = assay: Induction of apoptosis in human SK-BR-3 cells assessed as early apoptotic cells at 20 uM incubated for 36 hrs by Annexin V/PI staining based flow cytometry (reference value: 2.73 %); assay type: functional
MCF7 [17] = assay: Induction of apoptosis in human MCF7 cells assessed as viable cells at 10 uM incubated for 36 hrs by Annexin V/PI staining based flow cytometry (reference value: 90.5 %); assay type: functional; details: read-out: Activity
MCF7 [18] = assay: Antiproliferative activity against human MCF7 cells assessed as inhibition of cell viability at 20 uM measured after 48 hrs by MTT assay relative to control; assay type: functional
SK-BR-3 [19] = assay: Induction of apoptosis in human SK-BR-3 cells assessed as necrotic cells at 10 uM incubated for 36 hrs by Annexin V/PI staining based flow cytometry (reference value: 1.89 %); assay type: functional
Heat shock protein HSP90 [20] = target: T1, Heat shock protein HSP90; assay: Inhibition of HSP90 in human SK-BR-3 cells assessed as decrease in CDK4 level at 5 to 20 uM incubated for 48 hrs by Western blot analysis; assay type: cell-based; details: dose 5-20 µM; summary of the method: as §2
BT-474 = assay: Antiproliferative activity against human BT-474 cells assessed as inhibition of cell viability measured after 48 hrs by MTT assay; assay type: functional, cell-based; details: BT-474, 48 h
Summary of the method: (§3)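 MTT cell viability read-out; IC50 obtained by non-linear regression of concentration–response data; values are mean ± SD of three independent experiments.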

[21] = Selectivity index, ratio of IC50 for HEK293T cells to IC50 for human MCF7 cells; assay type: toxicity; details: HEK293T cells versus MCF7 cells, read-out: Ratio IC50
Summary of the method: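 Viability of 293T and MCF-7 cells was measured by MTT assay, and IC50 was fitted by non-linear regression. The selectivity index is the 293T IC50 divided by the MCF-7 IC50.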

HCC1806 = assay: Antiproliferative activity against human HCC1806 cells assessed as inhibition of cell viability measured after 48 hrs by MTT assay; assay type: functional, cell-based; details: HCC1806, 48 h; summary of the method: as §3
SK-BR-3 [22] = assay: Induction of apoptosis in human SK-BR-3 cells assessed as early apoptotic cells at 5 uM incubated for 36 hrs by Annexin V/PI staining based flow cytometry (reference value: 2.73 %); assay type: functional
Heat shock protein HSP90 [23] = target: T1, Heat shock protein HSP90; assay: Inhibition of HSP90 in human MCF7 cells assessed as decrease in HER2 level at 5 to 20 uM incubated for 48 hrs by Western blot analysis; assay type: cell-based; details: dose 5-20 µM; summary of the method: as §2
SK-BR-3 [24] = assay: Effect on HSP70 level in human SK-BR-3 cells at 10 uM incubated for 36 hrs by DAPI staining based immunofluorescence analysis; assay type: functional, cell-based
Summary of the method: (§4)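 Cells treated 36 h with DMSO vehicle control, then fixed with 4% paraformaldehyde 15 min, permeabilized with 0.2% Triton X-100 5 min, blocked with 3% BSA 15 min; primary antibody then fluorescent secondary antibody, each 1 h at room temperature; HSP70 green, HSF-1 red, nuclei DAPI; imaged by fluorescence microscopy.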

MCF7 [25] = assay: Effect on HSF-1 level in human MCF7 cells assessed as nuclear accumulation at 10 uM incubated for 36 hrs by DAPI staining based immunofluorescence analysis; assay type: functional, cell-based; summary of the method: as §4
MCF7 [26] = assay: Effect on HSP70 level in human MCF7 cells at 5 to 20 uM incubated for 48 hrs by Western blot analysis; assay type: functional, cell-based; details: dose 5-20 µM; summary of the method: as §1

inhibition (Heat shock protein HSP90 [6]): Active
inhibition (Heat shock protein HSP90 [8]): Active
inhibition (Heat shock protein HSP90 [12]): Active
half-life at 1 mg/ml [15]: > 12 h
inhibition (Heat shock protein HSP90 [20]): Active
IC50 (BT-474): 9.06 µM
IC50 (HCC1806): 10.1 µM
inhibition (Heat shock protein HSP90 [23]): Active
SMILES: CN1CCN(/C=C/C(=O)/C=C/c2cccc(O[Si](C)(C)C(C)(C)C)c2)CC1
Activity (MCF7 [1]): Active
Activity (SK-BR-3 [2]): Active
Activity (MCF7 [3]): 28.4%
Activity (SK-BR-3 [4]): Active
Activity (MCF7 [5]): Active
Activity (MCF7 [7]): 1.58%
Activity (MCF7 [9]): inactive
Activity (SK-BR-3 [10]): 5.82%
viability at 5 µM (MCF7 [11]): 80%
Activity (MCF7 [13]): 8.45%
Activity (SK-BR-3 [14]): 30.7%
Activity (SK-BR-3 [16]): 47.7%
viability at 10 µM (MCF7 [17]): 65.6%
inhibition at 20 µM (MCF7 [18]): > 50%
Activity (SK-BR-3 [19]): 1.7%
selectivity ratio [21]: ~4.2
Activity (SK-BR-3 [22]): 2.76%
Activity (SK-BR-3 [24]): inactive
Activity (MCF7 [25]): inactive
Activity (MCF7 [26]): inactive

Reference: ChEMBL document CHEMBL5356984 (RSC Med Chem, 2023)
